High-throughput results deposited in PubChem BioAssay by several laboratories.
Hits are enriched below; roughly 3.5% of the tested compounds scored in any of these assays.
APP 5'UTR act: activates APP 5'UTR luciferase reporter; 1% of 190,000 active; activation, % at 2 µM; SH-SY5Y APP 5'UTR luciferase reporter, luminescence; zero percent = DMSO vehicle wells;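 active = activation above a set limit, based on mean plus 3 SD of controls, cut at about 140% in these data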
STAT1 activator: increases IFN-gamma driven STAT1 reporter signal; activation (% of control), % at 5.5 µM; NIH 3T3 STAT1-luciferase reporter, luminescence; 100% = IFN-gamma alone, no compound; 2.6% of 200,000 active;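 active = activation above the screen-wide mean activation plus 3 SD, cut at about 130% in these data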;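 note: raw ratio to IFN-gamma control signal so 100% means no change and 0% no light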
FLuc act counter: affects firefly luciferase, flagging false hits in luciferase stimulation screens | P08659 | ATPlite luciferase biochemical, luminescence, 10 min; 0 = ATP-free wells, 1 = DMSO control | activation factor at 10 µM | 200,000 tested, under 10 active | AID 1027;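 active = luciferase activation factor, scaled between plate controls, of at least 2 with compound at 10 µM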
Target sequence (P08659 whole entry, looked up): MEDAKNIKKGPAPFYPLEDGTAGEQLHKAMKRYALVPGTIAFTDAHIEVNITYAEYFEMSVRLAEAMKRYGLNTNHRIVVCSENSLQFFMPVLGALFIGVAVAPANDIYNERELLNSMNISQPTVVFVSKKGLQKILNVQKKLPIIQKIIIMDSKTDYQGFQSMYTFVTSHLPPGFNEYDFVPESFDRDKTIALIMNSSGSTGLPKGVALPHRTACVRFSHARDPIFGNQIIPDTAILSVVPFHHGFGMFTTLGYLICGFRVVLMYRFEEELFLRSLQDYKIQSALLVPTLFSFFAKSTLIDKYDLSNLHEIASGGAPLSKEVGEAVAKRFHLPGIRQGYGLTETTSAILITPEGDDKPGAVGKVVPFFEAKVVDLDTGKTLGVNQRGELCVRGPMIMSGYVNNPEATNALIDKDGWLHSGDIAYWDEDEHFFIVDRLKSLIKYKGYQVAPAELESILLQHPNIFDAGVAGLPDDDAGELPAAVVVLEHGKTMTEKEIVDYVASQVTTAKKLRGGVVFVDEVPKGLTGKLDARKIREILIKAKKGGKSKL
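Assay system: Luciferase/luciferin reagent mix; Medium: PBS as buffer for the ATP substrate; Dosing: test compounds dosed from 2 mM stocks in 100% DMSO; Times: 10 min, room temperature; Signal: luminescence from luciferase reaction; Read-out: luciferase activation; Controls: No-ATP low control, compound-free enzyme-plus-ATP high control.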
NF-kB expr up: NF-kB expression increase, human neuronal cells. NF-kB reporter expression; hits give high values. fold change at 12.5 µM. 1.6% of 190,000 active. AID 1239; in the data active = fold change above about 3.3
FLuc inh counter: inhibits firefly luciferase, flagging false hits in luciferase inhibition screens; P08659; ATPLite firefly luciferase biochemical luminescence, 10 min; inhibition, % at 10 µM; 1.5% of 200,000 active; AID 1006;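 active = inhibition above about 50% when tested at 10 µM, limit read from the data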
Pf gamet viab: P. falciparum stage V gametocyte viability inhibition; 0.065% of 150,000 active; inhibition, % at 10.9 µM; P. falciparum stage V gametocytes, ATP luminescence, 24 h; AID 743093;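 active = inhibition above the mean plus 3 SD of compounds within the control limits, set per campaign, cut at about 38% in these data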;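 note: 0% = DMSO wells and 100% = medium only without gametocytes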
An asterisk follows results filed as active; . = no result given.

SMILES	APP 5'UTR act	STAT1 activator	FLuc act counter	NF-kB expr up	FLuc inh counter	Pf gamet viab
COc1cccc2sc(Nc3nc(-c4ccncc4)cs3)nc12	-94	117	1	1.4	-1	50*
S=C(Nc1ccc2nsnc2c1)N1CCCCC1	65	132*	0.8	2.6	15	6
c1ccc(-c2cn3nc4c(nc3n2)CCCC4)cc1	148*	52	0.1	2.4	86*	-32
Cc1ccc(C(=O)CSc2nnc(N)s2)c(C)c1	67	137*	0.8	1.8	25	-11
Cc1cc2ccccc2c(=O)n1CC(=O)NCCC1=CCCCC1	-6	95	0.4	1.1	60*	13
COc1ccc(NC(=O)COC(=O)Cc2c(F)cccc2Cl)cc1OC	-15	91	1	1.6	2	-13
Clc1ccc(-c2nnc(-c3ccco3)o2)cc1	91	144*	0.8	2.3	18	.
O=C(/C=C/c1ccccc1)Nc1cccc(C(=O)O)c1	-64	11	0.1	5.1*	92*	4
CCCCCCOc1ccc(OC(=O)c2ccncc2)cc1	3	96	1	9.9*	-2	.
N#Cc1c(N)n(-c2cccc(O)c2)c2nc3ccccc3nc12	.	.	.	.	.	-7
COC(=O)c1ccc(Cn2cc(C(F)(F)F)cc([N+](=O)[O-])c2=O)cc1	-7	93	1.1	0.91	-8	3
Clc1ccccc1-c1nnc(-c2cccs2)o1	182*	143*	0.4	6*	57*	9
C=CCN(CC=C)c1cnn(-c2nc3ccccc3[nH]2)c(=O)c1Cl	142*	122	0.5	2.8	51*	.
O=C(Nc1ccc(-c2ccccc2)cc1)c1ccccc1	.	.	.	.	.	-1
COc1ccc(NC(=O)c2ccccn2)cc1	80	84	0.1	3.3*	90*	.
CC1CCCCC1NC(=O)CSc1nnc(COc2ccccc2Cl)o1 (stereo unspecified)	6	96	0.9	1.1	10	-9
Cc1ccc(Nc2nc(COC(=O)COc3ccc(C=O)cc3)cs2)cc1	32	131*	0.5	2.1	46	.
Cc1ccc(C2=N/C(=C/N3CCOCC3)C(=O)O2)cc1	81	129*	0.9	2.5	12	.
NC(=O)N/N=C/c1sc(N2CCCCC2)nc1-c1cccs1	.	.	.	.	.	22
Cc1cccc(Nc2nc(N)nc(CSc3nccn3C)n2)c1	26	136*	1	2	0	-51
CCC(=O)Nc1cc2nn(-c3ccc(C)cc3)nc2cc1C	116	105	0.3	0.7	66*	8
CSc1cccc(NC(=O)/C=C/c2ccccc2)c1	109	133*	0.6	2.7	42	-9
CCOC(=O)C(NC(C)=O)(Nc1ccc(S(=O)(=O)Nc2ccncn2)cc1)C(F)(F)F (stereo unspecified)	-3	106	1.1	1.1	-9	11
OCc1ccccc1SSc1ccccc1CO	.	.	.	.	.	-10
Cc1ccc(-c2nn(-c3ccccc3)cc2/C=N/NC(=O)c2ccncc2)o1	158*	127	1	2.6	-4	4
SMILES	APP 5'UTR act	STAT1 activator	FLuc act counter	NF-kB expr up	FLuc inh counter	Pf gamet viab
O=C(N/N=C/c1ccc2cccnc2c1)c1nc2ccccc2c(=O)[nH]1	.	.	.	.	.	-22
CCC(C)(O)c1[nH]c2ccc(C(=O)OC)cc2c1C (stereo unspecified)	.	.	.	.	.	1
CN1CCc2ccc(NC(=O)c3ccc(C(F)(F)F)cc3)cc2C1	.	.	.	.	.	0
c1cc2c(cc1C1=NNC(=NC3CC3)SC1)OCCO2	-51	12	0	0.26	96*	1
Nc1ccc(C(=O)Nc2nc3ccccc3s2)cc1	160*	125	0.3	3.9*	74*	.
CC(=O)C(=Cc1cc(C)n(-c2ccccc2)c1C)C(C)=O	-9	100	0.9	1.1	11	9
O=C(NCC1CCCO1)C1CCN(S(=O)(=O)c2cccc3nonc23)CC1 (stereo unspecified)	-23	101	1	0.95	-2	13
NC(=O)c1c(NC(=O)c2cccnc2)sc2c1CCCCC2	.	.	.	.	.	-7
Cc1cc2ncc(-c3cccc(Cl)c3)cn2n1	49	129*	0.9	1.9	12	.
Cn1nccc1C(=O)Nc1sc2c(c1C(N)=O)CCCC2	33	146*	0.8	1.5	20	6
CCN(CC)c1ccc(C(=O)n2cnc3ccccc32)cc1	24	130*	0.9	3.1	9	.
COc1ccc(-n2cnc3cc(NCc4cccs4)ccc32)cc1	30	131*	1	1.4	2	2
Cc1oc(-c2ccc(Cl)cc2)nc1CSCC(=O)NCCCN1CCOCC1	4	98	1	0.79	3	14
CCCC(=O)Nc1cnc(NC(=O)c2cccc(F)c2)cc1C	173*	116	0.7	2.7	30	14
O=C(O)c1nn2c(C(F)(F)F)cc(-c3cccs3)nc2c1Cl	.	91	1.1	1.1	-6	15
CCCc1nnc2n1N=C(c1ccc(-c3cc(Cl)ccc3Cl)o1)CS2	-2	98	1	1.1	0	.
CCOC(=O)c1c(C)[nH]c(C(=O)COC(=O)CNC(=O)c2ccccc2Cl)c1C	37	132*	0.9	2.5	7	13
CCC(=O)Nc1ccc(C(=O)NNC(=O)c2ccccc2)cc1	7	107	1.1	0.99	-8	.
Clc1ccccc1OCc1nc(-c2ccc(Br)o2)no1	11	123	1	2.8	1	.
O=C(Cc1cccs1)Nc1nc2ccccc2s1	60	126	0.9	4.2*	10	.
Oc1cccc(-c2nc3ccccc3s2)c1	116	103	0.3	9*	71*	-10
CCCC(=O)NCc1cc(-c2nn(C)c(=O)c3ccccc23)ccc1OC	14	90	1.1	0.87	-6	-25
Clc1ccc(CSc2ccc(-c3ccco3)nn2)cc1	5	122	0.8	1.9	18	.
Cc1ccccc1NC(=O)/C=C/c1cccs1	60	129*	0.8	.	21	8
COc1ccc(/C=C/C(=O)Nc2ccc(OC)cc2[N+](=O)[O-])cc1	7	97	1	1.2	2	.
O=C(N/N=C/c1ccc([N+](=O)[O-])o1)c1cc(-c2ccc(-c3ccccc3)cc2)nc2ccccc12	-90	116	0.1	.	93*	6
Clc1ccc(Nc2ncnc3c2cnn3-c2ccccc2)cc1	51	125	1	2.4	-4	.
Cc1cc(N/N=C/c2ccccc2)nc(NCc2ccccc2)n1	34	102	0.2	0.95	76*	16
COc1cccc(CNC(=O)CSCc2cnn(-c3ccccc3)c2-n2cccc2)c1	2	98	1.1	0.84	-7	1
